From ChEMBL document CHEMBL2176905 (J Med Chem, 2012)
Where a name gives a salt, the structure may show the parent alone. Values belong to the compound of their own block, whether it stands above or below them. Active and inactive are the calls of the source. No cut-off for these calls is given here. Residues, ends and D or L forms follow the SMILES beside them. *: point of attachment. PhAc = O=C(Cc1ccccc1)*; Tfa = O=C(C(F)(F)F)*; NHBu = CCCCN*

Assays:
[1] = target: T1, Prothrombin (Homo sapiens, UniProt P00734); experiment: Inhibition of thrombin assessed as hydrolysis of H-D-Pro-L-Phe-L-Arg-p-nitroanilide at 100 uM incubated for 2 hrs measured for 20 mins by microplate reader analysis
Summary of the method: (§1)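 Counter-screen in 0.1 M HEPES with 0.5 M NaCl, pH 7.25, 96-well format, duplicates. Chymotrypsin, trypsin and porcine pancreatic elastase were commercial; thrombin and plasminogen were purified in-house. Chromogenic substrate hydrolysis followed kinetically at 405 nm on a plate reader. Test compounds up to 100 μM maximum; AEBSF run as irreversible positive control with IC50 determined.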

[2] = target: T2, Plasminogen (Homo sapiens, UniProt P00747); experiment: Inhibition of plasmin assessed as hydrolysis of H-D-Val-L-Leu-L-Lys-p-nitroanilide at 100 uM incubated for 2 hrs measured for 20 mins by microplate reader analysis; summary of the method: as §1
[3] = target: T3, Neutrophil elastase (Homo sapiens, UniProt P08246); experiment: Uncompetitive inhibition of human neutrophil elastase assessed as hydrolysis of N-succinyl-Ala-Ala-Pro-Val-p-nitroanilide incubated for 2 hrs measured for 20 mins by Dixon and Cornish-Bowden analysis
T3 sequence (P08246 whole entry): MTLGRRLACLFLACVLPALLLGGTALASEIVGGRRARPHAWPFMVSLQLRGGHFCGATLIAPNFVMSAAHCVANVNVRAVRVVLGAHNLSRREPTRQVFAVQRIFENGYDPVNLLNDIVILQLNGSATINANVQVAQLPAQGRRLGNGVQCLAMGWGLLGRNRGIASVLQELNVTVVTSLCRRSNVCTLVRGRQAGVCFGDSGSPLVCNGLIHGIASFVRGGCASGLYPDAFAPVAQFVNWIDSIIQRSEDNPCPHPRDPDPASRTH
Summary of the method: (§2)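 Mechanism study: HNE (final 30 nM) preincubated 2 h at 25 °C with inhibitor (final 5−20 μM, 3 concentrations) in 0.1 M HEPES, 0.5 M NaCl, pH 7.25, 5.5% DMSO. Suc-Ala-Ala-Pro-Val-pNA added at two final levels, 0.0875 or 0.35 mM. Rate followed at 405 nm, 25 °C, 20 min. Duplicates; Dixon and Cornish-Bowden plots.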

[4] = target: T3, Neutrophil elastase; experiment: Inhibition of human neutrophil elastase assessed as hydrolysis of N-succinyl-Ala-Ala-Pro-Val-p-nitroanilide incubated for 2 hrs measured for 20 mins by microplate reader analysis
Summary of the method: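 HNE (stock 2.8 μM in pH 5.5 acetate/0.5 M NaCl; final 30 nM) preincubated 2 h at 25 °C with inhibitor (final 0.5−50 μM, 7 concentrations) in 0.1 M HEPES, 0.5 M NaCl, pH 7.25, 5.5% DMSO. Suc-Ala-Ala-Pro-Val-pNA added (final 0.35 mM). Hydrolysis rate read kinetically at 405 nm, 25 °C, 20 min. Duplicates; IC50 derived.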

[5] = Inhibition of trypsin assessed as hydrolysis of H-D-Pro-L-Phe-L-Arg-p-nitroanilide at 100 uM incubated for 2 hrs measured for 20 mins by microplate reader analysis; summary of the method: as §1
[6] = Inhibition of chymotrypsin assessed as hydrolysis of N-succinyl-Ala-Ala-Pro-Phe-p-nitroanilide at 100 uM incubated for 2 hrs measured for 20 mins by microplate reader analysis; summary of the method: as §1
[7] = target: Pancreatic elastase (Sus scrofa) (UniProt P08419+P00772); experiment: Inhibition of porcine pancreatic elastase assessed as hydrolysis of N-succinyl-Ala-Ala-Ala-p-nitroanilide at 100 uM incubated for 2 hrs measured for 20 mins by microplate reader analysis; format: protein assay; summary of the method: as §1
[8] = target: T4, Cathepsin G (Homo sapiens) (UniProt P08311); experiment: Inhibition of cathepsin G assessed as hydrolysis of N-succinyl-Ala-Ala-Pro-Phe-p-nitroanilide at 100 uM incubated for 2 hrs measured for 20 mins by microplate reader analysis
T4 sequence (whole entry): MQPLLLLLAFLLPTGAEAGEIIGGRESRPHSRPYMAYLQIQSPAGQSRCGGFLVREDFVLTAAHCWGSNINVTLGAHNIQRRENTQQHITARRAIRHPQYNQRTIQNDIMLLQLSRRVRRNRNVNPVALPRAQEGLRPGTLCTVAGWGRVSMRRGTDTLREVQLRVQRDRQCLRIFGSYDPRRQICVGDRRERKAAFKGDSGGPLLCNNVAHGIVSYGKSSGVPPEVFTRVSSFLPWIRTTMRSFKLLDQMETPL

[9] = target: T3, Neutrophil elastase; experiment: Inhibition of human neutrophil elastase
[10] = target: T1, Prothrombin; experiment: Inhibition of thrombin assessed as hydrolysis of H-D-Pro-L-Phe-L-Arg-p-nitroanilide incubated for 2 hrs measured for 20 mins by microplate reader analysis; summary of the method: as §1
[11] = Inhibition of chymotrypsin assessed as hydrolysis of N-succinyl-Ala-Ala-Pro-Phe-p-nitroanilide incubated for 2 hrs measured for 20 mins by microplate reader analysis; summary of the method: as §1
[12] = Inhibition of trypsin assessed as hydrolysis of H-D-Pro-L-Phe-L-Arg-p-nitroanilide incubated for 2 hrs measured for 20 mins by microplate reader analysis; summary of the method: as §1
[13] = target: T3, Neutrophil elastase; experiment: Noncompetitive inhibition of human neutrophil elastase assessed as hydrolysis of N-succinyl-Ala-Ala-Pro-Val-p-nitroanilide incubated for 2 hrs measured for 20 mins by Dixon and Cornish-Bowden analysis; summary of the method: as §2
[14] = target: T2, Plasminogen; experiment: Inhibition of plasmin assessed as hydrolysis of H-D-Val-L-Leu-L-Lys-p-nitroanilide incubated for 2 hrs measured for 20 mins by microplate reader analysis
Summary of the method: (§3)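 Selectivity panel run in duplicate in 0.1 M HEPES with 0.5 M NaCl, pH 7.25. p-Nitroanilide release was followed kinetically at 405 nm, with inhibitor tested up to 100 μM maximum. Plasmin came from plasminogen purified in-house; porcine pancreatic elastase was commercial. IC50 values were determined.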

[15] = target: Pancreatic elastase (Sus scrofa, UniProt P08419+P00772); experiment: Inhibition of porcine pancreatic elastase assessed as hydrolysis of N-succinyl-Ala-Ala-Ala-p-nitroanilide incubated for 2 hrs measured for 20 mins by microplate reader analysis; format: protein assay; summary of the method: as §3
[16] = Inhibition of HIV protease; set-up: species or system Human immunodeficiency virus
[17] = target: T5, Cathepsin G (Homo sapiens, UniProt P08311); experiment: Inhibition of cathepsin G assessed as hydrolysis of N-succinyl-Ala-Ala-Pro-Phe-p-nitroanilide incubated for 2 hrs measured for 20 mins by microplate reader analysis
T5 sequence (P08311 whole entry): T4 sequence (whole entry)

T2 sequence (P00747 97-580 limits assumed): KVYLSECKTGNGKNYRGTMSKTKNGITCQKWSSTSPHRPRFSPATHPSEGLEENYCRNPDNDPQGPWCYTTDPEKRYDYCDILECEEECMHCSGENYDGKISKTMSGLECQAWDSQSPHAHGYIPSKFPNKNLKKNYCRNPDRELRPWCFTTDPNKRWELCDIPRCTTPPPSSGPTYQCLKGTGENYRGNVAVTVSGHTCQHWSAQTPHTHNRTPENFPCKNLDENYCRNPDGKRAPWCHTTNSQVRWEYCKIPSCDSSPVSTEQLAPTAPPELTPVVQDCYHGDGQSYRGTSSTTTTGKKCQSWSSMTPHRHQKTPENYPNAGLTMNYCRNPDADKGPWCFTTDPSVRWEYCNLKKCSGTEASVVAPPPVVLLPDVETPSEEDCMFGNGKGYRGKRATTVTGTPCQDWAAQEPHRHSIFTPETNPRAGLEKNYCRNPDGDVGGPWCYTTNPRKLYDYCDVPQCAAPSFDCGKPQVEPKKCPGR
T2 sequence (P00747 581-810 limits assumed): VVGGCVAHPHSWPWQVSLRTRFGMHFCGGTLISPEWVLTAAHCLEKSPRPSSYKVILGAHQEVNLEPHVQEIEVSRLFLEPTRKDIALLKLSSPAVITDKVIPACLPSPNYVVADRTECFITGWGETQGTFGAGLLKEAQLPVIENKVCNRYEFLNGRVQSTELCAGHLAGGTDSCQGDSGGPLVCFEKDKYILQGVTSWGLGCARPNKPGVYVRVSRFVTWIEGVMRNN

SMILES: CCCCNC(=O)CC[Si](O)(O)[C@H](CC(C)C)NC(=O)[C@@H](NC(=O)C(F)(F)F)[C@@H](C)CC
IC50 [4]: 46 µM

SMILES: CCCCNC(=O)CNC(=O)[C@H](CC(C)C)NC(=O)[C@@H](NC(=O)C(F)(F)F)[C@@H](C)CC (Tfa-Ile-Leu-Gly-NHBu)
IC50 [4]: > 200 µM

SMILES: CCCCNC(=O)CNC(=O)[C@H](CC(C)C)NC(=O)[C@@H](NC(=O)Cc1ccccc1)[C@@H](C)CC (PhAc-Ile-Leu-Gly-NHBu)
IC50 [4]: 51 µM

SMILES: O=C(N[C@H]1c2ccccc2C[C@H]1O)[C@H](Cc1ccccc1)C[Si](O)(O)C[C@@H](Cc1ccccc1)C(=O)N[C@H]1c2ccccc2C[C@H]1O
Ki [16]: 0.0027 µM

SMILES: Cl.NCCc1ccc(S(=O)(=O)F)cc1 [4-AMINOETHYLBENZENESULFONYL FLUORIDE HYDROCHLORIDE]
IC50 [10]: 62 µM
IC50 [14]: 240 µM
IC50 [17]: 250 µM
IC50 [15]: 160 µM
IC50 [11]: 12 µM
IC50 [12]: 10 µM

SMILES: CCCCNC(=O)CNC(=O)[C@H](CC(C)C)NC(=O)[C@@H](NC(C)=O)[C@@H](C)CC (Ac-Ile-Leu-Gly-NHBu)
IC50 [4]: > 200 µM

Continued, values first:

inhibition [1]: inactive
inhibition [2]: inactive
Ki [3]: 4 µM
IC50 [4]: 16 µM
inhibition [5]: inactive
inhibition [6]: inactive
inhibition [7]: inactive
inhibition [8]: inactive
SMILES: CCCCNC(=O)CC[Si](O)(O)[C@H](CC(C)C)NC(=O)[C@@H](NC(=O)c1ccc2ccccc2c1)[C@@H](C)CC

inhibition [1]: inactive
inhibition [2]: inactive
IC50 [9]: 0.3 µM
Ki [3]: 3.5 µM
IC50 [4]: 18 µM
inhibition [5]: inactive
inhibition [6]: inactive
inhibition [7]: inactive
inhibition [8]: inactive
SMILES: CCCCNC(=O)CC[Si](O)(O)[C@@H](CC(C)C)NC(=O)[C@@H](NC(=O)Cc1ccc2ccccc2c1)[C@@H](C)CC

inhibition [2]: inactive
IC50 [10]: 92 µM
IC50 [11]: 110 µM
IC50 [12]: 58 µM
Ki [13]: 13 µM
IC50 [4]: 14 µM
inhibition [7]: inactive
SMILES: CCCCNC(=O)CC[Si](c1ccccc1)(c1ccccc1)[C@H](CC(C)C)NC(=O)[C@@H](NC(=O)Cc1ccc2ccccc2c1)[C@@H](C)CC

IC50 [10]: 100 µM
IC50 [14]: 99 µM
IC50 [15]: 55 µM
IC50 [11]: 150 µM
IC50 [12]: 89 µM
Ki [13]: 18 µM
IC50 [4]: 14 µM
inhibition [8]: inactive
SMILES: CCCCNC(=O)CNC(=O)[C@H](CC(C)C)NC(=O)[C@@H](NC(=O)Cc1ccc2ccccc2c1)[C@@H](C)CC

inhibition [1]: inactive
inhibition [2]: inactive
Ki [3]: 5 µM
IC50 [4]: 38 µM
inhibition [5]: inactive
inhibition [6]: inactive
inhibition [7]: inactive
inhibition [8]: inactive
SMILES: CCCCNC(=O)CC[Si](O)(O)[C@H](CC(C)C)NC(=O)[C@@H](NC(=O)Cc1ccccc1)[C@@H](C)CC

IC50 [9]: 0.3 µM
SMILES: CCCCNC(=O)CC[Si](O)(O)[C@H](CC(C)C)NC(=O)[C@@H](NC(=O)Cc1ccc2ccccc2c1)[C@@H](C)CC

IC50 [4]: > 200 µM
SMILES: CCCCNC(=O)CC[Si](O)(O)[C@H](CC(C)C)NC(=O)[C@@H](NC(C)=O)[C@@H](C)CC

IC50 [4]: 39 µM
SMILES: CC[C@H](C)[C@H](NC(=O)Cc1ccc2ccccc2c1)C(=O)N[C@@H](CC(C)C)[Si](C)(O)O
